Test results as given in ChEMBL document CHEMBL5506013, “Mitochondria-Selective Dicationic Small-Molecule Ligand Targeting G-Quadruplex Structures for Human Colorectal Cancer Therapy” (J Med Chem, 2024).
Activity calls are given as the source filed them. The calls are words filed in the database; no cut-off is given here.

Tests used:
HCT-116 [1] = test: Antiproliferative activity against human HCT-116 cells measured after 48 hrs by MTT assay; assay type: functional, cell-based; details: HCT-116, 48 h
Outline: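 Cells exposed to the ligands for 48 h. Viability was read by MTT, and the IC50 was derived from the response.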

Quadruplex DNA [2] = test: Binding affinity to mito 29 G4 DNA (unknown origin) assessed as dissociation constant measured upto 150 secs by isothermal titration calorimetry assay; assay type: nucleic-acid assay; details: time <= 150.0 sec
Quadruplex DNA [3] = test: Binding affinity to mito 81 G4 DNA (unknown origin) assessed as dissociation constant measured upto 150 secs by isothermal titration calorimetry assay; assay type: nucleic-acid assay
HCT-116 [4] = test: Downregulation of ND1 mRNA level in human HCT-116 cells at 0 to 4 uM measured after 48 hrs by qRT-PCR analysis; assay type: functional, cell-based; details: dose 0-4 µM
HCT-116 [5] = test: Downregulation of mitochondrial respiratory chain complex I level in human HCT-116 cells at upto 4 uM measured after 48 hrs by Western blot analysis; assay type: functional, cell-based
HCT-116 [6] = test: Induction of mitochondrial dysfunction in human HCT-116 cells assessed as decrease in extracellular acidification rate at upto 4 uM incubated for 3 hrs by Seahorse XFe24 analyzer; assay type: functional, cell-based
Outline: (§1)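 Seahorse Mito-stress and glycolysis stress tests on HCT116 cells treated with ligand for 3 h. Oxygen consumption rate and extracellular acidification rate recorded.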

HCT-116 [7] = test: Induction of mitochondrial dysfunction in human HCT-116 cells assessed as decrease in ATP production at upto 4 uM incubated for 3 hrs by Seahorse XFe24 analyzer; assay type: functional, cell-based; outline: as §1
HCT-116 [8] = test: Inhibition of glycolysis in human HCT-116 cells assessed as reduction in glucose consumption at upto 4 uM measured after 3 hrs by Seahorse XFe24 analyzer; assay type: functional, cell-based
HCT-116 [9] = test: Induction of ROS production in human HCT-116 cells assessed as upregulation of ROS level at upto 4 uM measured after 48 hrs in presence of MitoTEMPO by mito-sox staining based analysis; assay type: functional, cell-based
Quadruplex DNA [10] = test: Binding affinity to mito 55 G4 DNA (unknown origin) assessed as increase in fluorescence intensity by fluorescence spectrophotometric analysis; assay type: nucleic-acid assay
Outline: (§2)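 Oligonucleotides were pre-annealed at 95 °C for 10 min, then cooled slowly. Ligand (5 uM) was mixed with 20 uM DNA in buffer. Emission was collected over 550–800 nm, and enhancement was taken at 650 nm as F/F0.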

Quadruplex DNA [11] = test: Binding affinity to mito 0.5-16 G4 DNA (unknown origin) assessed as increase in fluorescence intensity by fluorescence spectrophotometric analysis; assay type: nucleic-acid assay; outline: as §2
Quadruplex DNA [12] = test: Binding affinity to Mito 0.5-16 G4 DNA (unknown origin) assessed as increase in CD signal at 5 uM at 290 nM by circular dichroism spectroscopic analysis; assay type: nucleic-acid assay
Quadruplex DNA [13] = test: Binding affinity to Mito 81 G4 DNA (unknown origin) assessed as change in melting temperature at 5 uM by circular dichroism spectroscopic analysis; assay type: nucleic-acid assay
DNA = test: Binding affinity to HP19 DNA (non-G4 DNA) (unknown origin) assessed as change in melting temperature at 5 uM by circular dichroism spectroscopic analysis; assay type: nucleic-acid assay
[14] = Drug localization in human HCT-116 cells by measuring red foci at 4 uM incubated for 1 hr in presence of MitoPDS by hoechst33342 staining based analysis; assay type: ADME, cell-based; details: hct-116, 1 h
Outline: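 Pretreatment of live HCT116 cells: FCCP 1 uM for 20 min, cyclosporin A 1 uM for 24 h, DMOG 100 uM for 24 h, or MitoPDS at several concentrations for 3 h (applied after dye loading). Cells loaded with ligand 4 uM (excitation 488 nm) for 1 h and Hoechst33342 1 uM for 30 min. Red foci counted by confocal imaging in 100 cells. Mean ± SEM, t test.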

HCT-116 [15] = test: Antitumor activity against human HCT-116 cells assessed as increase in beta-galactosidase activity at upto 4 uM measured after 72 hrs relative to control; assay type: functional; details: up to 4 µM
Outline: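 HCT116 cells were treated for 72 h across 0–4 uM. β-Galactosidase activity was then measured against untreated control. Data are given as mean ± SEM, with significance by t test.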

HCT-116 [16] = test: Upregulation of p53 level in human HCT-116 cells at upto 4 uM measured after 72 hrs by Western blot analysis; assay type: functional, cell-based
HCT-116 [17] = test: Upregulation of cleaved caspase-3 level in human HCT-116 cells at upto 4 uM measured after 72 hrs by Western blot analysis; assay type: functional, cell-based
Outline: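 HCT116 cells treated with ligand at 0-4 uM for 72 h. Lysates immunoblotted for Lamin B1, p53, p21, p16, gamma-H2A.x, caspase-3 and cleaved caspase-3, with beta-actin as loading control.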

HCT-116 [18] = test: Induction of morphological changes in human HCT-116 cells at 4 uM by microscopy based analysis; assay type: functional, cell-based
Outline: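 HCT116 and HFF1 cells treated with ligand at 4 uM alongside untreated controls. Morphology examined by microscopy at 100x.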

HCT-116 [19] = test: Antitumor activity against human HCT-116 cells xenografted in Balb/c nude mouse model assessed as induction of apoptosis at 5 mg/kg, iv administered every two days for 16 days by TUNEL staining based analysis; assay type: functional, organism-based; details: time 16.0 day
Outline: (§3)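 Tumours came from HCT116-xenografted male Balb/c nude mice given 5 mg/kg i.v. every two days, or PBS, for 16 days. Tumour tissue sections were stained by TUNEL for apoptosis and by Ki67 immunofluorescence for proliferation, then compared with the control group.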

HCT-116 [20] = test: Antitumor activity against human HCT-116 cells xenografted in Balb/c nude mouse model assessed as inhibition of tumor cell proliferation at 5 mg/kg, iv administered every two days for 16 days by Ki67 staining based analysis; assay type: functional, organism-based; details: time 16.0 day; outline: as §3
[21] = Toxicity in BALB/c nude mouse assessed as change in lymphocyte count at 5 mg/kg, iv administered every two days for 16 days; assay type: organism-based; details: in vivo, 384 h, time 16 day
Outline: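 HCT116 xenograft-bearing male Balb/c nude mice (6/group) dosed iv at 5 mg/kg every two days or with PBS. Whole blood collected at sacrifice on day 16 for hematology parameters.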

[22] = Toxicity in BALB/c nude mouse assessed as effect on lung at 5 mg/kg, iv measured after 16 hrs post injection by H and E staining based analysis; assay type: organism-based; details: in vivo
[23] = Drug localization in human HCT-116 cells transfected with Cy5-mito 78 G4 DNA at 4 uM incubated for 1 hr by hoechst33342 staining based analysis; assay type: ADME, cell-based; details: hct-116, 1 h
Outline: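 HCT116 cells transfected with Cy5-coupled mtDNA for 24 h, then given ligand 4 uM for 1 h and Hoechst33342 1 uM for 30 min. Single-plane confocal imaging of living cells, ligand excited at 488 nm, Cy5 at 635 nm. Colocalization expressed as r.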

HCT-116 [24] = test: Induction of cell senescence in human HCT-116 cells assessed by increase SA-beta-Gal positive cells at upto 4 uM measured after 72 hrs by SA-bet-gal assay

IC50 (HCT-116 [1]): 3400 nM
Activity (Quadruplex DNA [2]): inactive
Kd (Quadruplex DNA [3]): 60 nM
Activity (Quadruplex DNA [10]): Active
Activity (Quadruplex DNA [11]): Active
Activity (Quadruplex DNA [12]): Active
ΔTm (Quadruplex DNA [13]): 3.6 °C
ΔTm (DNA): 0.5 °C
Drug uptake [14]: Not Active
Drug uptake [23]: Active
SMILES: C(=C\c1ccc2ccccc2[n+]1CCCCCCCC[n+]1c(/C=C/c2ccc(N3CCCCC3)cc2)ccc2ccccc21)/c1ccc(N2CCCCC2)cc1.[I-].[I-]
Activity (HCT-116 [4]): Active
Activity (HCT-116 [5]): Active
Activity (HCT-116 [6]): Active
Activity (HCT-116 [7]): Active
inhibition (HCT-116 [8]): Active
Activity (HCT-116 [9]): inactive
Activity (HCT-116 [15]): 17.63%
Activity (HCT-116 [16]): Active
Activity (HCT-116 [17]): Active
Activity (HCT-116 [18]): Active
Activity (HCT-116 [19]): Active
Activity (HCT-116 [20]): Active
Activity [21]: Non-Toxic
Activity [22]: Non-Toxic
Activity (HCT-116 [24]): Active
